From ChEMBL document CHEMBL1148530, “Discovery of new antitubercular oxazolyl thiosemicarbazones” (J Med Chem, 2006)
In brackets after ≈: the same amount, converted by molar mass. Activity calls are given as the source filed them. The rule behind the calls is not given here.

System: Mycobacterium tuberculosis
Test: Antimycobacterial activity against multidrug resistant Mycobacterium tuberculosis at 25 ug/ml
Assay type: functional, organism-based
Method in brief: (§1)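 MIC determined by agar dilution, following the NCCLS-recommended approach, in duplicate. Strains were M. tuberculosis H37Rv and a multidrug-resistant M. tuberculosis. Concentrations were tested up to 25 µg/mL.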

For N/N=C(\S)Nc1ncc(C2CCC2)o1, the Activity was “inactive”.

System: Vero
Test: Selectivity index, IC50 for Vero cell line/ MIC for multidrug resistant Mycobacterium tuberculosis
Assay type: functional
Method in brief: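 Vero cells were exposed to compound at 62.5 µg/mL for 72 h. Viability was read by MTT conversion to formazan. Selectivity index is the Vero IC50 divided by the agar-dilution MIC against the listed strain.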

S=C(NN=C(c1ccccc1)c1ccccc1)Nc1ncc(C2CCC2)o1 was tested, and the Selectivity index was >1250.

System: Mycobacterium tuberculosis
Test: Antimycobacterial activity against multidrug resistant Mycobacterium tuberculosis
Assay type: functional
Method in brief: as §1

Point of comparison: C/C(=N\N=C(/S)Nc1ncc(C2CCC2)o1)c1ccccc1, MIC 3.12 mg/L (≈ 9.92 µM). Against it:
- C/C(=N\N=C(/S)Nc1ncc(C2CCC2)o1)c1ccc(C)cc1 — 4-fold lower, 0.78 mg/L (≈ 2.37 µM)
- S=C(NN=C(c1ccccc1)c1ccccc1)Nc1ncc(C2CCC2)o1 — 31-fold lower, 0.1 mg/L (≈ 0.266 µM)
- Oc1ccccc1/C=N/N=C(\S)Nc1ncc(C2CCC2)o1 — 2-fold higher, 6.25 mg/L (≈ 19.8 µM)
- CC[C@@H](CO)NCCN[C@@H](CC)CO [ETHAMBUTOL] — 8-fold higher, 25 mg/L (≈ 122 µM)
- COc1c(N2CCNC(C)C2)c(F)cc2c(=O)c(C(=O)O)cn(C3CC3)c12 (stereo unspecified) [GATIFLOXACIN] — 2-fold higher, 6.25 mg/L (≈ 16.6 µM)
- Oc1[nH]c2ccc(F)cc2c1/N=N/C(S)=N/c1ncc(C2CCC2)o1 — 4-fold higher, 12.5 mg/L (≈ 34.8 µM)
- O=[N+]([O-])c1ccc(/C=N/N=C(\S)Nc2ncc(C3CCC3)o2)cc1 — 8-fold lower, 0.39 mg/L (≈ 1.13 µM)
- Cc1ccc(/C=N/N=C(\S)Nc2ncc(C3CCC3)o2)cc1 — the same, 3.12 mg/L (≈ 9.92 µM)
- C/C(=N\N=C(/S)Nc1ncc(C2CCC2)o1)c1ccccc1O — the same, 3.12 mg/L (≈ 9.44 µM)
- S=C(N/N=C(\c1ccccc1)c1ccc(Br)cc1)Nc1ncc(C2CCC2)o1 — 62-fold lower, 0.05 mg/L (≈ 0.11 µM)
- O=[N+]([O-])c1cccc(/C=N/N=C(\S)Nc2ncc(C3CCC3)o2)c1 — 4-fold lower, 0.78 mg/L (≈ 2.26 µM)
- S=C(NN=C(Cc1ccccc1)Cc1ccccc1)Nc1ncc(C2CCC2)o1 — 2-fold higher, 6.25 mg/L (≈ 15.4 µM)
- COc1ccc(/C=N/N=C(\S)Nc2ncc(C3CCC3)o2)cc1 — 2-fold higher, 6.25 mg/L (≈ 18.9 µM)
- S=C(N/N=C/c1ccc(Cl)cc1)Nc1ncc(C2CCC2)o1 — 2-fold lower, 1.56 mg/L (≈ 4.66 µM)
- C/C(=N\N=C(/S)Nc1ncc(C2CCC2)o1)c1ccc(N)cc1 — 4-fold lower, 0.78 mg/L (≈ 2.37 µM)
- CO[C@H]1/C=C/O[C@@]2(C)Oc3c(C)c(O)c4c(O)c(c(/C=N/N5CCN(C)CC5)c(O)c4c3C2=O)NC(=O)/C(C)=C\C=C\[C@H](C)[C@H](O)[C@@H](C)[C@@H](O)[C@@H](C)[C@H](OC(C)=O)[C@@H]1C [RIFAMPIN] — the same, 3.12 mg/L (≈ 3.79 µM)
- C/C(=N\N=C(/S)Nc1ncc(C2CCC2)o1)c1ccc([N+](=O)[O-])cc1 — 16-fold lower, 0.2 mg/L (≈ 0.556 µM)
- O=[N+]([O-])c1ccccc1/C=N/N=C(\S)Nc1ncc(C2CCC2)o1 — 4-fold lower, 0.78 mg/L (≈ 2.26 µM)
- COc1cc(/C=N/N=C(\S)Nc2ncc(C3CCC3)o2)ccc1O — 4-fold higher, 12.5 mg/L (≈ 36.1 µM)
- Oc1[nH]c2ccccc2c1/N=N/C(S)=N/c1ncc(C2CCC2)o1 — 8-fold higher, 25 mg/L (≈ 73.2 µM)
- NNC(=O)c1ccncc1 [ISONIAZID] — 2-fold lower, 1.56 mg/L (≈ 11.4 µM)
- C/C(=N\N=C(/S)Nc1ncc(C2CCC2)o1)c1ccc(O)cc1 — the same, 3.12 mg/L (≈ 9.44 µM)
- CN(C)c1ccc(/C=N/N=C(\S)Nc2ncc(C3CCC3)o2)cc1 — the same, 3.12 mg/L (≈ 9.08 µM)
